Source: ChEMBL document CHEMBL4339200, “Structure-based Discovery of Phenyl (3-Phenylpyrrolidin-3-yl)sulfones as Selective, Orally Active RORγt Inverse Agonists” (ACS Med Chem Lett, 2019)
Calls of active or inactive are those of the source. No cut-off for these calls is given here.

Tests used:
[1] = target: Cytochrome P450 3A4 (Homo sapiens, UniProt P08684); test: Inhibition of CYP3A4 (unknown origin); type: ADME
[2] = target: Cytochrome P450 2C19 (Homo sapiens, UniProt P33261); test: Inhibition of CYP2C19 (unknown origin); type: ADME
Chain of Cytochrome P450 2C19 (P33261 whole entry): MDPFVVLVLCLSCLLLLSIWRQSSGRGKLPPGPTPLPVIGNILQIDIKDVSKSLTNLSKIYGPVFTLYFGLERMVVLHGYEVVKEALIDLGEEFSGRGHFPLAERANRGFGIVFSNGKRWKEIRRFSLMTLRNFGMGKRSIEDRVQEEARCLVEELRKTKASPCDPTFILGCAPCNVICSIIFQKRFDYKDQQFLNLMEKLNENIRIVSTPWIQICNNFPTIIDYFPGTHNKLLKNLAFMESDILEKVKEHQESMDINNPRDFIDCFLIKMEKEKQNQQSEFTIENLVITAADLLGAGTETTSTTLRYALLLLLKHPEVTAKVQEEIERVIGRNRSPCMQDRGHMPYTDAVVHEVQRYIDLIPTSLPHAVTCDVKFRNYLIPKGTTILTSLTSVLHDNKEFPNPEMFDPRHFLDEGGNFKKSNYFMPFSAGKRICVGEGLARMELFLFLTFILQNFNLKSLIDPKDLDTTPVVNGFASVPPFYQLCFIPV

[3] = Half life in mouse liver microsomes; type: ADME, Microsome
[4] = target: T1, Nuclear receptor ROR-alpha (Homo sapiens) (UniProt P35398); test: Inverse agonist activity at GAL4-fused RORalpha LBD (272 to 556 residues) (unknown origin) expressed in human Jurkat cells measured after 18 hrs by native IL17 promoter driven steady-glo luciferase assay; type: cell-based
T1 sequence (whole entry): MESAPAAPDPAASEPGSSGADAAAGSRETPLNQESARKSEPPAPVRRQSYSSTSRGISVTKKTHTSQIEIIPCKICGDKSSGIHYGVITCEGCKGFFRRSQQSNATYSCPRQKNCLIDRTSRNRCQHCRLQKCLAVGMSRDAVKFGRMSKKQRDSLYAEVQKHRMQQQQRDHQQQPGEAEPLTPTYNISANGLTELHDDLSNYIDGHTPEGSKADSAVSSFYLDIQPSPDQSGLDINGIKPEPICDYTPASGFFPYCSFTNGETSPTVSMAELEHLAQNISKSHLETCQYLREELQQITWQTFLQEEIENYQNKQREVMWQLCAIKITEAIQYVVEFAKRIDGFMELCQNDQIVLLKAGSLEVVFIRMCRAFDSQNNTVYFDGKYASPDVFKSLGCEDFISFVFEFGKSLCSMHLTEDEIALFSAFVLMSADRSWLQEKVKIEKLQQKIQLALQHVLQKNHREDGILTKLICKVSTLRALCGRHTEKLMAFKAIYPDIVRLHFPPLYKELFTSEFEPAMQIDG

[5] = tested on: Mus musculus; test: Inhibition of IL2/IL23-induced IL22 production in po bid dosed C57BL/6 mouse treated 30 mins prior to 24 hrs IL2 challenge followed by IL2/IL23 addition at 0,7 and 23 hrs measured after 7 hrs post last IL2/IL23 challenge; type: functional, organism-based
Outline: (§1)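 Naive mice were challenged three times with IL-2 plus IL-23 (first at 0 and 7 h) and dosed orally bid at 5, 15 or 50 mg/kg. Serum cytokines were measured 7 h after the final IL-2/IL-23 administration. An anti-IL-23 antibody served as positive control.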

[6] = tested on: Mus musculus; test: Inhibition of IL2/IL23-induced IL17F production in po bid dosed C57BL/6 mouse treated 30 mins prior to 24 hrs IL2 challenge followed by IL2/IL23 addition at 0,7 and 23 hrs measured after 7 hrs post last IL2/IL23 challenge; type: functional, organism-based; outline: as §1
[7] = target: Cytochrome P450 2C9 (Homo sapiens, UniProt P11712); test: Inhibition of CYP2C9 (unknown origin); type: ADME
Chain of Cytochrome P450 2C9 (P11712 whole entry): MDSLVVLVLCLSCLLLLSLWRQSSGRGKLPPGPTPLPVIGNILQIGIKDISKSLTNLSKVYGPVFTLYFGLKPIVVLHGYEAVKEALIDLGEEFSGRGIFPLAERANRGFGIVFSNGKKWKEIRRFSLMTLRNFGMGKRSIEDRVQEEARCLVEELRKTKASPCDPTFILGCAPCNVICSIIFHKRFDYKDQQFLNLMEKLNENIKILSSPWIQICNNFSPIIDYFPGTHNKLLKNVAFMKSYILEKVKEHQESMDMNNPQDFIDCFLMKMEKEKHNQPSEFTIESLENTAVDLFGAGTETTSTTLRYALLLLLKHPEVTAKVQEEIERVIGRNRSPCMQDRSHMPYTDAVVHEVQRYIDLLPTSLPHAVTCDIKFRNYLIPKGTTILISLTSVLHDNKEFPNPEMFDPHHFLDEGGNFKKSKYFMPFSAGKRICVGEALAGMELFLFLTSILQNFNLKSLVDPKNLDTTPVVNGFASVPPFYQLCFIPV

[8] = Clearance in Balb/c mouse at 2 mg/kg, iv; type: ADME, organism-based; conditions: in vivo
Outline: (§2)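 Balb/c mice given a single intravenous dose of 2 mg/kg or an oral dose of 10 mg/kg. Plasma exposure was followed to derive Cmax, Tmax, AUC, t1/2, clearance, Vss and oral bioavailability (F).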

[9] = Oral bioavailability in Balb/c mouse at 10 mg/kg; type: ADME, organism-based; conditions: in vivo; outline: as §2
[10] = tested on: Mus musculus; test: Inhibition of IL2/IL23-induced IL17F production in C57BL/6 mouse at 50 mg/kg, po bid treated 30 mins prior to 24 hrs IL2 challenge followed by IL2/IL23 addition at 0,7 and 23 hrs measured after 7 hrs post last IL2/IL23 challenge relative to control; type: functional; conditions: C57BL/6, po; outline: as §1
[11] = tested on: Mus musculus; test: Protection against IL23-induced acanthosis C57BL/6 mouse model of psoriasis assessed as reduction in ear swelling at 10 to 50 mg/kg, po bid for 10 days treated 2 hrs prior to IL23 challenge every other day for 10 days measured on day 11; type: functional, organism-based
[12] = target: T2, Oxysterols receptor LXR-beta (Homo sapiens, UniProt P55055); test: Agonist activity at LXRbeta (unknown origin) expressed in African green monkey CV1 cells; type: cell-based
T2 sequence (P55055 whole entry): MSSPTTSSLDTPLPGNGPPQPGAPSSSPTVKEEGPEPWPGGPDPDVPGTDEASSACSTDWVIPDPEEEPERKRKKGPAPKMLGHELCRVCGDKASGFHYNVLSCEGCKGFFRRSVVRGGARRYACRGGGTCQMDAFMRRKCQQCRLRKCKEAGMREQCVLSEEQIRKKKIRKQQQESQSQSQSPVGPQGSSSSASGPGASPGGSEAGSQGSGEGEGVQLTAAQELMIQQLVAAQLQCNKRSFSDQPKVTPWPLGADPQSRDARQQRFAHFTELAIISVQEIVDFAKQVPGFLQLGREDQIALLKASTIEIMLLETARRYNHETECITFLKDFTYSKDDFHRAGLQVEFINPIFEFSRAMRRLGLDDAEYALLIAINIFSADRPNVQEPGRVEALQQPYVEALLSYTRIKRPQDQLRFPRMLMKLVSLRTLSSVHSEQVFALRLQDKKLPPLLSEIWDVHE

[13] = target: T3, Oxysterols receptor LXR-alpha (Homo sapiens, UniProt Q13133); test: Agonist activity at LXRalpha (unknown origin) expressed in African green monkey CV1 cells; type: cell-based
T3 sequence (Q13133 whole entry): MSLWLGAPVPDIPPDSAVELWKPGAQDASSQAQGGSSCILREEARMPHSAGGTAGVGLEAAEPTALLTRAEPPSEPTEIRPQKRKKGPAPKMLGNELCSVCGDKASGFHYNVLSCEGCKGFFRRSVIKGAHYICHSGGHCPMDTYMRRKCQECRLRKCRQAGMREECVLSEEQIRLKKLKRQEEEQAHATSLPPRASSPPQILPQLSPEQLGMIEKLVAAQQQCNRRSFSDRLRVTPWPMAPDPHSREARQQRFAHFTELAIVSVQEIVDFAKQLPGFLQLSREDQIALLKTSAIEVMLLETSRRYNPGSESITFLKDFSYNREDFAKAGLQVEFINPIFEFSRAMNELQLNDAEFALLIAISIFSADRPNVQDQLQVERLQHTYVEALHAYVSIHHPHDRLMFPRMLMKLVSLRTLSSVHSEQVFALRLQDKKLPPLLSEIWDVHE

[14] = AUC in Balb/c mouse at 10 mg/kg, po; type: ADME, organism-based; conditions: in vivo; outline: as §2
[15] = Half life in Balb/c mouse at 2 mg/kg, iv; type: ADME, organism-based; conditions: in vivo; outline: as §2
[16] = tested on: Mus musculus; test: Inhibition of IL2/IL23-induced IL17F production in C57BL/6 mouse at 15 mg/kg, po bid treated 30 mins prior to 24 hrs IL2 challenge followed by IL2/IL23 addition at 0,7 and 23 hrs measured after 7 hrs post last IL2/IL23 challenge relative to control; type: functional; conditions: C57BL/6, po; outline: as §1
[17] = Volume of distribution at steady state in Balb/c mouse at 2 mg/kg, iv; type: ADME, organism-based; conditions: in vivo, read-out: Vdss; outline: as §2

Chain of Cytochrome P450 3A4 (P08684 whole entry): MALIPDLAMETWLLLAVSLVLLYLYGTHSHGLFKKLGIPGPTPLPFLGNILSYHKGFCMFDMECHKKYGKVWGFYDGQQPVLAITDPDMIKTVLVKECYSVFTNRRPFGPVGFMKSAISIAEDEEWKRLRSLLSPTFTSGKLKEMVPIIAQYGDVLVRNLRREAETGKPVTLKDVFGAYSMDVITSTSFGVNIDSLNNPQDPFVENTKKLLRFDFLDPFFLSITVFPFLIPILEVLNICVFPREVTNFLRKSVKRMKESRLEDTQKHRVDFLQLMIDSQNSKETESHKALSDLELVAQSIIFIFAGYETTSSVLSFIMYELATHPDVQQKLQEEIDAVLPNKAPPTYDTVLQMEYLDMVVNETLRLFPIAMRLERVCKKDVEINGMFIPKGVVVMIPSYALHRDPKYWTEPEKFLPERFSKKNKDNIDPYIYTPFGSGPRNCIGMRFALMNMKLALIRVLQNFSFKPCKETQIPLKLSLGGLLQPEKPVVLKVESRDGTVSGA

Q: For `O=C(O)[C@H]1CC[C@H](C(=O)N2CC[C@](c3ccc(C(F)(C(F)(F)F)C(F)(F)F)cc3)(S(=O)(=O)c3ccc(F)cc3)C2)CC1`, which IC50 [1] is on record?
A: > 20 µM

Q: What about the IC50 [2] of the same compound?
A: > 20 µM

Q: And the half-life [3]?
A: > 2 h

Q: What about the Activity [4] of the same compound?
A: inactive

Q: What about the inhibition [5] of the same compound?
A: Dose-dependent effect

Q: What about the inhibition [6] of the same compound?
A: Dose-dependent effect

Q: And the IC50 [7]?
A: > 20 µM

Q: What about the clearance [8] of the same compound?
A: 7.2 mL/min/kg

Q: And the bioavailability [9]?
A: 99%

Q: What about the inhibition in vivo at 50 mg/kg [10] of the same compound?
A: 98%

Q: And the Activity [11]?
A: Active

Q: And the EC50 [12]?
A: > 7.5 µM

Q: What about the EC50 [13] of the same compound?
A: > 7.5 µM

Q: And the AUC [14]?
A: 36.6 µM·h

Q: And the half-life [15]?
A: 7.2 h

Q: And the inhibition in vivo at 15 mg/kg [16]?
A: 77%

Q: What about the Vd [17] of the same compound?
A: 3.4 L/kg
